# Measurements published in ChEMBL document CHEMBL3352193, “Synthesis of novel substituted purine derivatives and identification of the cell death mechanism” (Eur J Med Chem, 2015).
# Calls of active or inactive are those of the source. The rule behind the calls is not given here.
# How the values were obtained:
# [1] = test system: Huh-7; assay: Reduction in intrinsic cellular ATP consumption in human HuH7 cells at IC50 after 24 hrs by bioluminescence assay; format: functional, cell-based
# In short: (§1)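 Cells treated for 24 h, with staurosporine as positive control and DMSO-only controls. 20 µg lysate protein in kinase buffer (40 mM Tris-HCl pH 7.6, 20 mM MgCl2, 0.1 mg/ml BSA), no exogenous ATP added. Luciferase ATP-detection reagent added, 10 min in the dark at room temperature, then luminescence read. Higher signal taken as reduced ATP consumption.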
# [2] = test system: Mahlavu; assay: Reduction in intrinsic cellular ATP consumption in human Mahlavu cells at IC50 after 24 hrs by bioluminescence assay; format: functional, cell-based; in short: as §1
# [3] = test system: HepG2; assay: Cytotoxicity against human HepG2 cells after 48 hrs by SRB assay; format: functional, cell-based; conditions: HepG2, 48 h
# In short: (§2)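 Sulforhodamine B assay. Cells seeded at 2000–10,000/well and treated the next day in triplicate with ten concentrations (DMSO vehicle, under 1% final) for 24, 48 or 72 h at 37 °C, 5% CO2. Fixed with ice-cold TCA for 1 h at 4 °C, stained with 0.4% SRB in 1% acetic acid, dye solubilized in 10 mM Tris base, A515 read. % inhibition = 100 × (1 − OD drug/OD DMSO). IC50 taken from dose–response curves.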
# [4] = Cytotoxicity against human SKHEP1 cells after 72 hrs by SRB assay; format: functional, cell-based; conditions: SK-HEP1, 72 h
# In short: (§3)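 Liver cancer cell panel, SRB assay after 72 h exposure to ten concentrations (DMSO vehicle under 1%). TCA-fixed, SRB-stained, absorbance at 515 nm. Percent cell death calculated against DMSO-only wells, and IC50 read from dose–response curves.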
# [5] = test system: Mahlavu; assay: Induction of […] in human Mahlavu cells assessed as PARP cleavage at IC50 after 72 hrs by Western blotting analysis; format: functional, cell-based
# [6] = test system: Huh-7; assay: Cytotoxicity against human HuH7 cells measured every 30 mins up to 120 hrs by RT-CES method
# [7] = Cytotoxicity against human HuH7 cells after 24 hrs by SRB assay; format: functional, cell-based; conditions: Huh-7, 24 h; in short: as §2
# [8] = test system: HepG2; assay: Cytotoxicity against human HepG2 cells after 24 hrs by SRB assay; format: functional, cell-based; conditions: HepG2, 24 h; in short: as §2
# [9] = test system: Mahlavu; assay: Induction of apoptosis in human Mahlavu cells assessed as PARP cleavage at IC50 after 72 hrs by Western blotting analysis; format: functional, cell-based
# [10] = test system: Mahlavu; assay: Induction of apoptosis in human Mahlavu cells assessed as Bcl2 expression at IC50 after 72 hrs by Western blotting analysis; format: functional, cell-based
# [11] = test system: FOCUS; assay: Cytotoxicity against human FOCUS cells assessed as condensed apoptotic nuclei after 72 hrs by Hoechst […] staining-based fluorescence microscopy; format: functional, cell-based
# [12] = test system: HepG2; assay: Cytotoxicity against human HepG2 cells after 72 hrs by SRB assay; format: functional, cell-based; conditions: HepG2, 72 h; in short: as §2
# [13] = test system: Mahlavu; assay: Cytotoxicity against human Mahlavu cells measured every 30 mins up to 120 hrs by RT-CES method
# [14] = Cytotoxicity against human Hep3B cells after 72 hrs by SRB assay; format: functional, cell-based, Hep 3B2; in short: as §3
# [15] = test system: Huh-7; assay: Cytotoxicity against human HuH7 cells assessed as condensed apoptotic nuclei after 72 hrs by Hoechst […] staining-based fluorescence microscopy; format: functional, cell-based
# [16] = Cytotoxicity against human SNU475 cells after 72 hrs by SRB assay; format: functional, cell-based, SNU-475; conditions: snu-475; in short: as §3
# [17] = Cytotoxicity against human FOCUS cells after 72 hrs by SRB assay; format: functional, cell-based; in short: as §2
# [18] = Cytotoxicity against human HuH7 cells after 72 hrs by SRB assay; format: functional, cell-based; conditions: Huh-7, 72 h; in short: as §2
# [19] = Cytotoxicity against human Mahlavu cells after 48 hrs by SRB assay; format: functional, cell-based; in short: as §2
# [20] = test system: HepG2; assay: Cytotoxicity against human HepG2 cells measured every 30 mins up to 120 hrs by RT-CES method
# [21] = test system: HepG2; assay: Cytotoxicity against human HepG2 cells at 2.5 to 40 uM by RT-CES method; format: functional, cell-based; conditions: TDE = time-dependent effect
# In short: (§4)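 Real-time impedance sensing (xCELLigence) on E-96 plates, run in triplicate. 2000 cells/well seeded; the next day medium was partly replaced and the compound added at 40, 20, 10, 5 or 2.5 µM, with DMSO-only and medium-only wells. Cell Index recorded every 30 min for at least 120 h at 37 °C, 5% CO2.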
# [22] = test system: Huh-7; assay: Cytotoxicity against human HuH7 cells at 2.5 to 40 uM by RT-CES method; format: functional, cell-based; conditions: TDE = time-dependent effect; in short: as §4
# [23] = test system: Mahlavu; assay: Cytotoxicity against human Mahlavu cells at 2.5 to 40 uM by RT-CES method; format: functional, cell-based; conditions: TDE = time-dependent effect; in short: as §4
# [24] = Cytotoxicity against human FOCUS cells after 24 hrs by SRB assay; format: functional, cell-based; in short: as §2
# [25] = test system: PLC; assay: Cytotoxicity against human PLC cells after 72 hrs by SRB assay; format: functional, cell-based; in short: as §3
# [26] = Cytotoxicity against human Mahlavu cells after 72 hrs by SRB assay; format: functional, cell-based; in short: as §2
# [27] = Cytotoxicity against human HCT116 cells after 72 hrs by SRB assay; format: functional, cell-based; conditions: HCT-116, 72 h
# In short: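 SRB screen. Cells seeded at 2000–10,000/well and treated next day for 72 h with 40, 20, 10, 5 and 2.5 µM (DMSO under 1%). TCA fixation, 0.4% SRB staining, Tris solubilization, absorbance at 515 nm. Growth inhibition calculated relative to DMSO-only wells. IC50 derived from the five-concentration inhibition percentages.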
# [28] = Cytotoxicity against human FOCUS cells after 48 hrs by SRB assay; format: functional, cell-based; in short: as §2
# [29] = test system: Huh-7; assay: Induction of senescence in human HuH7 cells at IC50 to IC100 after 3 to 6 days by BrdU staining-based assay; format: functional, cell-based
# In short: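 Huh7 cells (5000) on coverslips in 6-well plates, treated with compound at IC50 and IC100, doxorubicin 25 ng/ml, or DMSO for 3 and 6 days. Medium refreshed 24 h before assay, containing 30 µM BrdU in one plate. SA-β-gal staining and BrdU incorporation assessed in parallel.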
# [30] = test system: Mahlavu; assay: Induction of apoptosis in human Mahlavu cells assessed as total cytochrome c level at IC50 after 72 hrs by Western blotting analysis; format: functional, cell-based
# [31] = Cytotoxicity against human SNU182 cells after 72 hrs by SRB assay; format: functional, cell-based; conditions: SNU-182, 72 h; in short: as §3
# [32] = Cytotoxicity against human HuH7 cells after 48 hrs by SRB assay; format: functional, cell-based; conditions: Huh-7, 48 h; in short: as §2
# [33] = Cytotoxicity against human Mahlavu cells after 24 hrs by SRB assay; format: functional, cell-based; in short: as §2
# [34] = test system: T47D; assay: Cytotoxicity against human T47D cells after 72 hrs by SRB assay; format: functional, cell-based
structure (smiles),measurement,setting,value
FC(F)(F)c1ccc(N2CCN(c3ncnc4c3ncn4C3CCCC3)CC2)cc1,Activity,[1],Active
same,Activity,[2],Active
same,IC50,[3],800 nM
same,IC50,[4],200 nM
same,Activity,[5],inactive
same,Activity,[6],Dose-dependent effect
same,IC50,[7],2700 nM
same,IC50,[8],1200 nM
same,Activity,[9],inactive
same,Activity,[10],inactive
same,Activity,[11],Active
same,IC50,[12],200 nM
same,Activity,[13],Dose-dependent effect
same,IC50,[14],800 nM
same,Activity,[15],Active
same,IC50,[16],Not Active
same,IC50,[17],100 nM
same,IC50,[18],200 nM
same,IC50,[19],300 nM
same,Activity,[20],Dose-dependent effect
same,Activity,[21],tde
same,Activity,[22],tde
same,Activity,[23],tde
same,IC50,[24],16700 nM
same,IC50,[25],6400 nM
same,IC50,[26],100 nM
same,IC50,[27],< 100 nM
same,IC50,[28],300 nM
same,Activity,[29],Active
same,Activity,[30],inactive
same,IC50,[31],9600 nM
same,IC50,[32],1400 nM
same,IC50,[33],50100 nM
same,IC50,[34],< 100 nM
